Assay results as given in ChEMBL document CHEMBL2177000, “Pharmacokinetic optimization of class-selective histone deacetylase inhibitors and identification of associated candidate predictive biomarkers of hepatocellular carcinoma tumor response” (J Med Chem, 2012).

Legend:
[1] = biological target: T1, Protein deacetylase HDAC6 (Homo sapiens, UniProt Q9UBN7); experiment: Inhibition of HDAC6 using p53 (379 to 382 residues) based fluorogenic peptide substrate
T1 sequence (Q9UBN7 whole entry): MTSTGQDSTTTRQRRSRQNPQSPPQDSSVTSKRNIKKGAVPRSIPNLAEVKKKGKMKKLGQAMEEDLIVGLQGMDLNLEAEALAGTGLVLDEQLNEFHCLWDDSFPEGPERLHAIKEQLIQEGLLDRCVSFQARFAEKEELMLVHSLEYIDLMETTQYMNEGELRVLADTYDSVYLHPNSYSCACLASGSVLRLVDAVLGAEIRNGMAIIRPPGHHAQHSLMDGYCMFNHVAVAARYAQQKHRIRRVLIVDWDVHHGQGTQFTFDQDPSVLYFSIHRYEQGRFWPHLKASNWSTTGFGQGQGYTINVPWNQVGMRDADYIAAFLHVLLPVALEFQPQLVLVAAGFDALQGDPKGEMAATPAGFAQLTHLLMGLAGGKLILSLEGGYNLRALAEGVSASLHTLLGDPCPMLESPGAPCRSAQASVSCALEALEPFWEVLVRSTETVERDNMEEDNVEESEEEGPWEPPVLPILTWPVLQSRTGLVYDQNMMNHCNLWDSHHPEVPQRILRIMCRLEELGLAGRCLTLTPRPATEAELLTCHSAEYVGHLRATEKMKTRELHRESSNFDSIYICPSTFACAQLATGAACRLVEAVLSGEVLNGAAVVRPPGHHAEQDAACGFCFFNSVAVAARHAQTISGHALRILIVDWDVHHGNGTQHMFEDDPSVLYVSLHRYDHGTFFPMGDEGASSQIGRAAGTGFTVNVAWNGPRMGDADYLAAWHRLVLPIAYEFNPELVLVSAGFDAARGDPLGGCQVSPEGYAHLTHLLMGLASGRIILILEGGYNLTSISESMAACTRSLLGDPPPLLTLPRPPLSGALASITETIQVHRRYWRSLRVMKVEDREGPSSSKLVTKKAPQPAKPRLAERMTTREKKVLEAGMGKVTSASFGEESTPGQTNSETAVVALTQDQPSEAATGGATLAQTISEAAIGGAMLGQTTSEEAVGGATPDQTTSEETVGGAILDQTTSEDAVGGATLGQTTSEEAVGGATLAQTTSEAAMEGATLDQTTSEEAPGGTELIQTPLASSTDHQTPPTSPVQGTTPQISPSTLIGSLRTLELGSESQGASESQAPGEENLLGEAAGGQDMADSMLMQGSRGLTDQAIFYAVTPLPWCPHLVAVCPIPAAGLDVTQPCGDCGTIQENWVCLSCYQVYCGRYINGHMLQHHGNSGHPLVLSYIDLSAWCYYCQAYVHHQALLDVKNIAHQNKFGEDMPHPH

Histone deacetylase 7 = biological target: T2, Histone deacetylase 7 (Homo sapiens, UniProt Q8WUI4); experiment: Inhibition of HDAC7 using p53 (379 to 382 residues) based fluorogenic peptide substrate
T2 sequence (Q8WUI4 whole entry): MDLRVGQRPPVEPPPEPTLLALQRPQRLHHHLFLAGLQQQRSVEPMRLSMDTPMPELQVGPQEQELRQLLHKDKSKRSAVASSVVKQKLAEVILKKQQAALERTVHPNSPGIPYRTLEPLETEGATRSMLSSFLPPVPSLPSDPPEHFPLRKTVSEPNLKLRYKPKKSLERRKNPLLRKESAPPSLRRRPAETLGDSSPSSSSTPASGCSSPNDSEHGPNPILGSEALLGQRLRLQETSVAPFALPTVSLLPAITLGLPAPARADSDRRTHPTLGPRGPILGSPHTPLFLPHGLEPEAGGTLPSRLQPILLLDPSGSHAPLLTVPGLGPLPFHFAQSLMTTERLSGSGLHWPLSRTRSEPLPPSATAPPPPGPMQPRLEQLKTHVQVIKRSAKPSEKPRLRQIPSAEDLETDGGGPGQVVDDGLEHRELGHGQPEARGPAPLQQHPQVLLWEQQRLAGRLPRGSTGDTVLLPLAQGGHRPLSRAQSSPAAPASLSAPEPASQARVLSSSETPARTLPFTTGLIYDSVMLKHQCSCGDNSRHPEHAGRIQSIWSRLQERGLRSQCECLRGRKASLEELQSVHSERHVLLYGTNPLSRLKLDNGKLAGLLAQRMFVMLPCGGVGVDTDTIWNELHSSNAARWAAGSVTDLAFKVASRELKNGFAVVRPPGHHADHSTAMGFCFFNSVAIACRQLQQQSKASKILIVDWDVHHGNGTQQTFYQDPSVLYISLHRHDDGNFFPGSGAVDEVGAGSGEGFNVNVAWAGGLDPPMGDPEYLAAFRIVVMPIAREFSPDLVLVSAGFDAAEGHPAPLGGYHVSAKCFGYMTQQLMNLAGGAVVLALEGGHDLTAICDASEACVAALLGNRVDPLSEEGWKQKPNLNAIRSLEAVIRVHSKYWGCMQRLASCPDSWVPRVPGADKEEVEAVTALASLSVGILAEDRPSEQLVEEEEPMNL

[2] = Clearance in BALB/C mouse at 10 mg/kg, po or 2 mg/kg, iv by LC-MS/MS method; type: ADME, organism-based; conditions: in vivo
Outline: (§1)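 Female-unspecified BALB/C nude mice (15−20 g, N = 16 per arm); iv bolus 2 mg/kg in 5% DMSO/40% PEG400/55% saline and/or oral gavage 10 mg/kg as 0.445% microcrystalline cellulose microsuspension. Blood sampled at nine (iv) or eight (po) time points into sodium heparin tubes; plasma by LC-MS/MS; noncompartmental analysis.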

[3] = Tmax in BALB/C mouse at 10 mg/kg, po or 2 mg/kg, iv by LC-MS/MS method; type: ADME, organism-based; conditions: BALB/C, in vivo
Outline: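 Single-dose PK: iv bolus 2 mg/kg in 5% DMSO/40% PEG400/55% saline and/or oral gavage 10 mg/kg as 0.445% microcrystalline cellulose microsuspension; BALB/C nude mice (15−20 g, N = 16 per arm) or male Sprague−Dawley rats (250 ± 20 g, N = 3). Blood at eight (po) or nine (iv) time points into sodium heparin, plasma by LC-MS/MS, noncompartmental analysis.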

[4] = Oral bioavailability in BALB/C mouse at 10 mg/kg by LC-MS/MS method; type: ADME, organism-based; conditions: BALB/C, in vivo
Outline: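 Bioavailability from single-dose iv (2 mg/kg, 5% DMSO/40% PEG400/55% saline) and oral gavage (10 mg/kg, 0.445% microcrystalline cellulose microsuspension) studies in BALB/C nude mice (N = 16 per arm); plasma at eight (po) or nine (iv) time points, LC-MS/MS, noncompartmental analysis.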

[5] = Half life in BALB/C mouse at 10 mg/kg, po or 2 mg/kg, iv by LC-MS/MS method; type: ADME, organism-based; conditions: BALB/C, in vivo; outline: as §1
[6] = biological target: Histone deacetylase (Homo sapiens) (UniProt Q13547+O15379+Q9UBN7+Q92769+Q9UQL6+Q8WUI4+Q9BY41+Q96DB2+P56524+Q9UKV0+Q969S8); experiment: Inhibition of Class 1 histone deacetylase in human HeLa cells assessed as induction in p21 protein expression at 3 uM incubated for 16 hrs by luciferase reporter gene assay relative to HDAC inhibitor entinostat; type: cell-based; set-up: scale not given: the % may be the effect or the level left

IC50 [1] [µM]	IC50 (Histone deacetylase 7) [µM]	clearance [2] [mL/min/kg]	Tmax [3] [h]	bioavailability [4] [%]	half-life [5] [h]	Activity [6] [%]	Structure (SMILES)
> 30	> 30						CN1C[C@H](C(=O)Nc2ccc(Cl)cc2)[C@@H](c2ccc(/C=C/C(=O)Nc3ccccc3N)cc2)C1 [listing 1 of 2 here]
> 30	> 30	58	1	89	6.2		CN1C[C@@H](C(=O)Nc2ccc(Cl)cc2)[C@H](c2ccc(/C=C/C(=O)Nc3ccccc3N)cc2)C1
						257	CN1C[C@H](C(=O)Nc2ccc(Cl)cc2)[C@@H](c2ccc(/C=C/C(=O)Nc3ccccc3N)cc2)C1 [listing 2 of 2 here]
> 30	> 30	23	2	49	3.4	130	CN1C[C@H](C(=O)Nc2ccc(Cl)cc2)[C@@H](c2ccc(/C=C/C(=O)Nc3ccccc3N)cc2F)C1 (racemic)
